According to ChEMBL document CHEMBL1250448, “Inhibitor hijacking of Akt activation” (Nat Chem Biol, 2009):
Activity calls are given as the source filed them. The calls are words filed in the database; no cut-off is given here.

Experiments:
[1] = molecular target: Protein kinase C eta type (Homo sapiens) (UniProt P24723); assay: Inhibition of PRKCH at 1 uM in presence of 10 uM ATP by Select Screen kinase assay relative to untreated control
[2] = molecular target: Serine/threonine-protein kinase D1 (Homo sapiens) (UniProt Q15139); assay: Inhibition of PRKD1 at 1 uM in presence of 10 uM ATP by Select Screen kinase assay relative to untreated control
[3] = molecular target: cGMP-dependent protein kinase 1 (Homo sapiens) (UniProt Q13976); assay: Inhibition of PRKG1 at 1 uM in presence of 10 uM ATP by Select Screen kinase assay relative to untreated control
[4] = molecular target: Proto-oncogene tyrosine-protein kinase receptor Ret (Homo sapiens) (UniProt P07949); assay: Inhibition of RET at 1 uM in presence of 100 uM ATP by Select Screen kinase assay relative to untreated control
How it was run: (§1)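 Profiling panel of 220 purified kinases (SelectScreen), each compound tested at 1 μM. Read-out is percent inhibition of kinase activity.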

[5] = system: Proto-oncogene tyrosine-protein kinase receptor Ret (Homo sapiens), P07949 [V804L]; assay: Inhibition of RET V804L mutant at 1 uM in presence of 10 uM ATP by Select Screen kinase assay relative to untreated control
How it was run: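 Commercial SelectScreen profiling panel of 220 purified kinases. Each kinase was tested at a single inhibitor concentration of 1 μM, and activity was expressed as percent inhibition.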

[6] = molecular target: Tyrosine-protein kinase ABL1 (Homo sapiens) (UniProt P00519); assay: Inhibition of ABL1 at 1 uM in presence of 10 uM ATP by Select Screen kinase assay relative to untreated control
How it was run: (§2)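 Single-point screen at 1 μM against a panel of 220 purified kinases, run by Invitrogen staff as a SelectScreen profiling service. Read-out is percent inhibition of kinase activity.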

[7] = system: Tyrosine-protein kinase ABL1 (Homo sapiens), P00519 [E255K]; assay: Inhibition of ABL1 E255K mutant at 1 uM in presence of 10 uM ATP by Select Screen kinase assay relative to untreated control; how it was run: as §2
[8] = system: Tyrosine-protein kinase ABL1 (Homo sapiens), P00519 [T315I]; assay: Inhibition of ABL1 T315I mutant at 1 uM in presence of 10 uM ATP by Select Screen kinase assay relative to untreated control; how it was run: as §2
[9] = molecular target: Calcium/calmodulin-dependent protein kinase type 1D (Homo sapiens) (UniProt Q8IU85); assay: Inhibition of CAMK1D at 1 uM in presence of 10 uM ATP by Select Screen kinase assay relative to untreated control; how it was run: as §2
[10] = molecular target: Ribosomal protein S6 kinase alpha-2 (Homo sapiens) (UniProt Q15349); assay: Inhibition of RPS6KA2 at 1 uM in presence of 10 uM ATP by Select Screen kinase assay relative to untreated control
[11] = molecular target: Calcium/calmodulin-dependent protein kinase type II subunit delta (Homo sapiens) (UniProt Q13557); assay: Inhibition of CAMK2D at 1 uM in presence of 10 uM ATP by Select Screen kinase assay relative to untreated control; how it was run: as §2
[12] = molecular target: Casein kinase I isoform epsilon (Homo sapiens) (UniProt P49674); assay: Inhibition of CSNK1E at 1 uM in presence of 10 uM ATP by Select Screen kinase assay relative to untreated control
[13] = molecular target: Tyrosine-protein kinase JAK3 (Homo sapiens) (UniProt P52333); assay: Inhibition of JAK3 at 1 uM in presence of 10 uM ATP by Select Screen kinase assay relative to untreated control
How it was run: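 Single-concentration profiling at 1 μM against a panel of 220 purified kinases, run as an outsourced SelectScreen kinase profiling service. Activity is expressed as percent inhibition.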

[14] = molecular target: MAP kinase-activated protein kinase 3 (Homo sapiens) (UniProt Q16644); assay: Inhibition of MAPKAPK3 at 1 uM in presence of 10 uM ATP by Select Screen kinase assay relative to untreated control
[15] = molecular target: Misshapen-like kinase 1 (Homo sapiens) (UniProt Q8N4C8); assay: Inhibition of MINK1 at 1 uM in presence of 10 uM ATP by Select Screen kinase assay relative to untreated control
[16] = molecular target: Muscle, skeletal receptor tyrosine-protein kinase (Homo sapiens) (UniProt O15146); assay: Inhibition of MUSK at 1 uM in presence of 100 uM ATP by Select Screen kinase assay relative to untreated control
[17] = molecular target: Serine/threonine-protein kinase PAK 6 (Homo sapiens) (UniProt Q9NQU5); assay: Inhibition of PAK6 at 1 uM in presence of 10 uM ATP by Select Screen kinase assay relative to untreated control
[18] = molecular target: Serine/threonine-protein kinase pim-1 (Homo sapiens) (UniProt P11309); assay: Inhibition of PIM1 at 1 uM in presence of 10 uM ATP by Select Screen kinase assay relative to untreated control; how it was run: as §1
[19] = molecular target: Serine/threonine-protein kinase N1 (Homo sapiens) (UniProt Q16512); assay: Inhibition of PKN1 at 1 uM in presence of 10 uM ATP by Select Screen kinase assay relative to untreated control; how it was run: as §1
[20] = molecular target: Serine/threonine-protein kinase PLK2 (Homo sapiens) (UniProt Q9NYY3); assay: Inhibition of PLK2 at 1 uM in presence of 10 uM ATP by Select Screen kinase assay relative to untreated control
[21] = molecular target: Protein kinase C alpha type (Homo sapiens) (UniProt P17252); assay: Inhibition of PRKCA at 1 uM in presence of 10 uM ATP by Select Screen kinase assay relative to untreated control
[22] = molecular target: Protein kinase C beta type (Homo sapiens) (UniProt P05771); assay: Inhibition of PRKCB1 at 1 uM in presence of 10 uM ATP by Select Screen kinase assay relative to untreated control
[23] = molecular target: T1, RAC-alpha serine/threonine-protein kinase (Homo sapiens, UniProt P31749); assay: Inhibition of wild type AKT1 expressed in HEK293 cells assessed as reduction of IGF1-induced GSK3-beta Ser9 phosphorylation treated 20 mins before IGF1 stimulation by immunoblotting; assay type: cell-based
How it was run: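 Untransfected HEK293 cells carrying endogenous Akt were serum-starved overnight. They were treated with compound for 20 min, then stimulated with 50 ng/ml IGF-1 for 10 min. DMSO stocks were diluted 1:1000. Lysates in Tris pH 7.5/Triton buffer with phosphatase inhibitors were immunoblotted for GSK3β Ser9 and Akt Thr308/Ser473 phosphorylation, read by ECL.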

[24] = molecular target: T1, RAC-alpha serine/threonine-protein kinase; assay: Induction of AKT1 Thr308 phosphorylation expressed in IGF1-stimulated HEK293 cells treated 20 mins before IGF1 stimulation by immunoblotting; assay type: cell-based
How it was run: (§3)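 HEK293 cells (not transfected), serum-starved overnight, then given inhibitor for 20 min before 50 ng/ml IGF-1 for a further 10 min. Cells detached in ice-cold Ca/Mg-free PBS with 0.04% EDTA and lysed in Tris pH 7.5 Triton buffer with protease/phosphatase inhibitors. Lysates cleared at 14000 g, protein equalised by Bradford, and pThr308, pSer473 and GSK3β pSer9 read by immunoblot with ECL.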

[25] = molecular target: T1, RAC-alpha serine/threonine-protein kinase; assay: Induction of AKT1 Ser473 phosphorylation expressed in IGF1-stimulated HEK293 cells treated 20 mins before IGF1 stimulation by immunoblotting; assay type: cell-based; how it was run: as §3

T1 sequence (P31749 whole entry): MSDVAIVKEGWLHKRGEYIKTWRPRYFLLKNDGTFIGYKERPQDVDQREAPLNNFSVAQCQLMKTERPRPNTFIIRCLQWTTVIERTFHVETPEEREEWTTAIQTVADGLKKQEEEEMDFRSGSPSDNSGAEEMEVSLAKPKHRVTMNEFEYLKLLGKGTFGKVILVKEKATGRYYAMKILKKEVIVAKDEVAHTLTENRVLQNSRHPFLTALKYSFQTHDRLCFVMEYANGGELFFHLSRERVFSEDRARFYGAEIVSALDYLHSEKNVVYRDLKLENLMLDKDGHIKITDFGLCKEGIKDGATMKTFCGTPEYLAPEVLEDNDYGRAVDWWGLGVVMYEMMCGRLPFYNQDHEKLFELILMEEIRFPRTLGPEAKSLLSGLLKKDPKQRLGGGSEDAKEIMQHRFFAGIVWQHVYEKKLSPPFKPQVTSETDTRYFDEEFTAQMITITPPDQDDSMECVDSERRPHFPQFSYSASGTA
Chain of Proto-oncogene tyrosine-protein kinase receptor Ret (Homo sapiens) (P07949 whole entry): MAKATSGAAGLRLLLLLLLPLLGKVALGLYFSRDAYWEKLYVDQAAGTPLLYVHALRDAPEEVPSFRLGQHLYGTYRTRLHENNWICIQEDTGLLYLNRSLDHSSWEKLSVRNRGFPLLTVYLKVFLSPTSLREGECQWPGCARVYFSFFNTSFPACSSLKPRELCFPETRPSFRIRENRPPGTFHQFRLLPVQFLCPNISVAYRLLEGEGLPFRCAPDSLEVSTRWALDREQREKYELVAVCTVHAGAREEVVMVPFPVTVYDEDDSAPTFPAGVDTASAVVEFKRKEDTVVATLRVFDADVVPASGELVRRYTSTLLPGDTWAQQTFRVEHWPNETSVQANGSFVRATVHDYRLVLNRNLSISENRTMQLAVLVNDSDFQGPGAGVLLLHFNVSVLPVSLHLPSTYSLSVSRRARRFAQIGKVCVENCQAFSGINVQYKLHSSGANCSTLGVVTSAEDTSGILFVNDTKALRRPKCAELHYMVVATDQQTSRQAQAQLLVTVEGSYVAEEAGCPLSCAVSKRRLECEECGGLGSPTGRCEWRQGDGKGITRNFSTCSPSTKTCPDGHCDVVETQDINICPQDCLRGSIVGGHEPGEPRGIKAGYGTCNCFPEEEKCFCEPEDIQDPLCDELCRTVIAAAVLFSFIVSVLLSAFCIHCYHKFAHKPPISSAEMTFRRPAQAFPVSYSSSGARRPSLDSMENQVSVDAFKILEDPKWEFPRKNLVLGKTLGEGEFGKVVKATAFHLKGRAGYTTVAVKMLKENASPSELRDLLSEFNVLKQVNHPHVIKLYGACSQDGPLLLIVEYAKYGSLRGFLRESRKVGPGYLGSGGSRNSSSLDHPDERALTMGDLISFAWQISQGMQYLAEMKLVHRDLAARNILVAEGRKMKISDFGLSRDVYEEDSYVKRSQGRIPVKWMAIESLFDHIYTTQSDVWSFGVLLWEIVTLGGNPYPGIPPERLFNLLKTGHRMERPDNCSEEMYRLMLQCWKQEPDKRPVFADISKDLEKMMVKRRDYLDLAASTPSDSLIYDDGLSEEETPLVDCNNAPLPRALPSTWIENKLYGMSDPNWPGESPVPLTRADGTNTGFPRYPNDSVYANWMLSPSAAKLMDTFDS
Chain of cGMP-dependent protein kinase 1 (Homo sapiens) (Q13976 whole entry): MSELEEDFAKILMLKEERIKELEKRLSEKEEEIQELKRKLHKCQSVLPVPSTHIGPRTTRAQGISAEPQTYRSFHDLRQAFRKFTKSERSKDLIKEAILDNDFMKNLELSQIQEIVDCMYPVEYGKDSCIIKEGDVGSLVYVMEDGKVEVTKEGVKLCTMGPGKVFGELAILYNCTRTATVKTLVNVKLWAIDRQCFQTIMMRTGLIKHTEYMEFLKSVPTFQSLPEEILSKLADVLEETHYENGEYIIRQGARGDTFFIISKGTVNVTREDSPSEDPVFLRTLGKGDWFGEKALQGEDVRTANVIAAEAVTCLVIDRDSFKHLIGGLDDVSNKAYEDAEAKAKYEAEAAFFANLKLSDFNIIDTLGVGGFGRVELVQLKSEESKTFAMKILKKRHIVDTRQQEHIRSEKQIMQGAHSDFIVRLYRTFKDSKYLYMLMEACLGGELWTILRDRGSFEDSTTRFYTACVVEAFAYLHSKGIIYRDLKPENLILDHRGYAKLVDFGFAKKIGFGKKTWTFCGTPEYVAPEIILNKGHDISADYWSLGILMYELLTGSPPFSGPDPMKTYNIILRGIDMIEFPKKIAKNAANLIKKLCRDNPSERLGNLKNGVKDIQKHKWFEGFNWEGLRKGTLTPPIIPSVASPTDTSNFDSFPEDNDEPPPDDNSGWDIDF
Chain of Serine/threonine-protein kinase PLK2 (Homo sapiens) (Q9NYY3 whole entry, looked up): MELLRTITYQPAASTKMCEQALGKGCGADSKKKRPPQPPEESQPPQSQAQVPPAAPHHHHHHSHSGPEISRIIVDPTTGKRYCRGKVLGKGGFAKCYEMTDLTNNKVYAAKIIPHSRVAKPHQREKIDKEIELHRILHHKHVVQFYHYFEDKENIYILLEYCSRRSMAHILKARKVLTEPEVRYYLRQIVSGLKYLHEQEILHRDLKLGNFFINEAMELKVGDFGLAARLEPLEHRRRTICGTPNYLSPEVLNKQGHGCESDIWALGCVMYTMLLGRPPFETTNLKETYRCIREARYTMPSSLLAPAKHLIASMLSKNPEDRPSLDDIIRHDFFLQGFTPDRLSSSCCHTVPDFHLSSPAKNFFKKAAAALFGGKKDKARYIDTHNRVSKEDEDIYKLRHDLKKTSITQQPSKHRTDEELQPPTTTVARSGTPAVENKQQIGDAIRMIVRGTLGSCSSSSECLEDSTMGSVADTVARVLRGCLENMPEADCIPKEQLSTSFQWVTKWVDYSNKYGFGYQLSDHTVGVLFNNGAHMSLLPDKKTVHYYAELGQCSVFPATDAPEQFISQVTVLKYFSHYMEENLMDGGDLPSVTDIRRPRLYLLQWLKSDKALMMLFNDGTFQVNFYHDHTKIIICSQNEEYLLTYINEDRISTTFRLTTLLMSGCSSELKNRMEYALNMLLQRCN
Chain of Proto-oncogene tyrosine-protein kinase receptor Ret (Homo sapiens), P07949 [V804L] (P07949 whole entry V804L): as the sequence (P07949 whole entry) above, with V804L counted along it
Chain of MAP kinase-activated protein kinase 3 (Homo sapiens) (Q16644 whole entry, looked up): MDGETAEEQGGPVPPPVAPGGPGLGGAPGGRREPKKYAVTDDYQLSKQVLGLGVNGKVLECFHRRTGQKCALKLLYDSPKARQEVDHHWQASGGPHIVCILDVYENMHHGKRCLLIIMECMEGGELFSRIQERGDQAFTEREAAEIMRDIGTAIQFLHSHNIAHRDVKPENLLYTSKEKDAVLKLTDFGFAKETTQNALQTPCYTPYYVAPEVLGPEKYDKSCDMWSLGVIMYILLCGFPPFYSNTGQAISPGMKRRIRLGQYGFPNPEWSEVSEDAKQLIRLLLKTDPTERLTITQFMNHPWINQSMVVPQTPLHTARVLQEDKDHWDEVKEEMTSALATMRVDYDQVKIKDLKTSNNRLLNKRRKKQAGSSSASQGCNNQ
Chain of Serine/threonine-protein kinase D1 (Homo sapiens) (Q15139 whole entry): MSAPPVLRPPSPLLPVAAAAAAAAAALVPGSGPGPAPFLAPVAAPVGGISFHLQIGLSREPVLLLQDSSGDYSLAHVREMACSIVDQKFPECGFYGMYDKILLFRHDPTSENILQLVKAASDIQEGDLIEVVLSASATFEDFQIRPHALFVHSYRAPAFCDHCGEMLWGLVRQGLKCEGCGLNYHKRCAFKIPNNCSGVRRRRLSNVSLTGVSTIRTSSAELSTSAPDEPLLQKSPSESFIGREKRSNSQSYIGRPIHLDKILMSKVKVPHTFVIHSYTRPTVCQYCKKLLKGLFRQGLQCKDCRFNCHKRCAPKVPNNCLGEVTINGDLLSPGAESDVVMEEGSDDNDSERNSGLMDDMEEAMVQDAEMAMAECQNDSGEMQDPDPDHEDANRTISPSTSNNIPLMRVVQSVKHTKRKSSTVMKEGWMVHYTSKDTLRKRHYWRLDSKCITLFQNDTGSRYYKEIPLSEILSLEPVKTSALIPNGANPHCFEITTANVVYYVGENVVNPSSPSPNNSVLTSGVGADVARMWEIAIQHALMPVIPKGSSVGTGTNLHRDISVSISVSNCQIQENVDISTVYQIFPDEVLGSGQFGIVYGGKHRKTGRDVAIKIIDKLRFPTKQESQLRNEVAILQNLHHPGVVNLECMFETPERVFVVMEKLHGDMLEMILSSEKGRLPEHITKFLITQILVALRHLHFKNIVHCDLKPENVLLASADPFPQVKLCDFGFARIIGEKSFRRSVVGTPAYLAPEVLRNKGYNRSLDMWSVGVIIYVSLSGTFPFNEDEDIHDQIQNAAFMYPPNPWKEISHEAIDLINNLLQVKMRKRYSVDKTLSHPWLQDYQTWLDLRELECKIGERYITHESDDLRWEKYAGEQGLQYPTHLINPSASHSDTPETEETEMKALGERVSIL
Chain of Calcium/calmodulin-dependent protein kinase type 1D (Homo sapiens) (Q8IU85 whole entry, looked up): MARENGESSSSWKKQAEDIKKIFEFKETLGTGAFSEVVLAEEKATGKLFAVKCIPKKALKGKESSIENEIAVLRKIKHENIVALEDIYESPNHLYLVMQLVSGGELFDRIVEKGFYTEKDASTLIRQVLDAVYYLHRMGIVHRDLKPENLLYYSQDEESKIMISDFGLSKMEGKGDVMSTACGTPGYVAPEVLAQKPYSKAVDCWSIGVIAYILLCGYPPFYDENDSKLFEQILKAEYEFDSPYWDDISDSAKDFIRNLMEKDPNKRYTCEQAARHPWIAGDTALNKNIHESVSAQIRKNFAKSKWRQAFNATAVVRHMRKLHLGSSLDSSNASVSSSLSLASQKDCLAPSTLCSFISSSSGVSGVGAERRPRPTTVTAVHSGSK
Chain of Serine/threonine-protein kinase pim-1 (Homo sapiens) (P11309 whole entry, looked up): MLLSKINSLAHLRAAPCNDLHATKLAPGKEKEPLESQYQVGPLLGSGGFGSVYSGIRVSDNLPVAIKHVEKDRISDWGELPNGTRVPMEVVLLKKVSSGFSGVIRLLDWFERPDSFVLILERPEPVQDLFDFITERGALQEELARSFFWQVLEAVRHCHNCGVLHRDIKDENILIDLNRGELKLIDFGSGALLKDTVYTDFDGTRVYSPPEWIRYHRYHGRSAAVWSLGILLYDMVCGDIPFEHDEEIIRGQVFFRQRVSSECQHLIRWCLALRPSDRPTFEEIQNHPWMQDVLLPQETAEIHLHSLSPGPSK

| SMILES | inhibition [1] | inhibition [2] | inhibition [3] | inhibition [4] | inhibition [5] | inhibition [6] | inhibition [7] | inhibition [8] | inhibition [9] | inhibition [10] | inhibition [11] | inhibition [12] | inhibition [13] | inhibition [14] | inhibition [15] | inhibition [16] | inhibition [17] | inhibition [18] | inhibition [19] | inhibition [20] | also measured |
| --- | --- | --- | --- | --- | --- | --- | --- | --- | --- | --- | --- | --- | --- | --- | --- | --- | --- | --- | --- | --- | --- |
| COc1ccccc1N1CCN(c2ncnc3[nH]nc(Br)c23)CC1 | 8% | 5% | 52% | 41% | 66% | 12% | 5% | 8% | 24% | 55% | 11% | 23% | -1% | 11% | 71% | 19% | 5% | 20% | 18% | 24% | inhibition [21]: 21%; inhibition [22]: 35% |
| CCCc1cc(-c2cncc(OC[C@@H](N)Cc3c[nH]c4ccccc34)c2)cc2c(C)n[nH]c12 | – | – | – | – | – | – | – | – | – | – | – | – | – | – | – | – | – | – | – | – | inhibition [23]: inactive; Activity [24]: inactive; Activity [25]: inactive |
| O=C(NCCCNc1nc(Nc2cccc(NC(=O)N3CCCC3)c2)ncc1I)c1cccs1 | 7% | 71% | 22% | 87% | 93% | 37% | 26% | 40% | 14% | 63% | 85% | – | 89% | 10% | 38% | 76% | 11% | 9% | 84% | 38% | inhibition [21]: 61%; inhibition [22]: 28% |
| Cc1n[nH]c2ccc(-c3cncc(OC[C@@H](N)Cc4c[nH]c5ccccc45)c3)cc12 | – | – | – | – | – | – | – | – | – | – | – | 42% | – | – | – | – | – | – | – | – | inhibition [23]: Active; Activity [24]: Active; Activity [25]: Active |
